According to ChEMBL document CHEMBL1157394, “Absolute configuration and antimicrobial activity of acylhomoserine lactones” (2008):
Active and inactive are the calls of the source. No cut-off for these calls is given here.

Experiments:
Format in all cases: functional
[1] = tested on: Staphylococcus aureus; experiment: Antimicrobial activity against Staphylococcus aureus CCT 1295 24 hrs by MTT method
Summary of the method: (§1)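 Strain grown on solid nutrient broth slants at 30 °C for 24 h, then suspended in sterile water to 3 × 10⁸ cells/mL (McFarland). Suspension diluted into Mueller-Hinton medium in 96-well plates. Samples started from 1000 µg/mL stock in 20% aqueous DMSO and serially diluted twofold. Incubated 30 °C, 24 h; 0.025% MTT added. Purple wells scored as growth, yellow as inhibition. Run in duplicate; concentration range for growth inhibition reported.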

[2] = tested on: Bacillus subtilis; experiment: Antimicrobial activity against Bacillus subtilis CCT 0089 after 24 hrs by MTT method; summary of the method: as §1
[3] = tested on: Bacillus cereus; experiment: Antimicrobial activity against Bacillus cereus CCT 4060 after 24 hrs by MTT method; summary of the method: as §1

Compound	Activity [1]	Activity [2] [µg/mL]	Activity [3]
CCCCCC(=O)CC(=O)NC1CCOC1=O (racemic)	500 µg/mL	62.5	62.5 µg/mL
CCCCCCCCCC(=O)CC(=O)NC1CCOC1=O (racemic)	500 µg/mL	125	125 µg/mL
CCCCCCC(=O)NC1CCOC1=O (racemic)	inactive	500	inactive
CCCCCCCCCCCC(=O)CC(=O)NC1CCOC1=O (racemic)	500 µg/mL	250	500 µg/mL
O=C(N[C@H](CO)[C@H](O)c1ccc([N+](=O)[O-])cc1)C(Cl)Cl [CHLORAMPHENICOL]	7.81 µg/mL	3.91	3.91 µg/mL
